Activity calls are given as the source filed them. The rule behind the calls is not given here.
Legend:
Mus musculus [1] = assay: Inhibition of DPP4 in mouse plasma at 30 to 100 mg/kg, po; format: functional, organism-based
Mus musculus [2] = organism: Mus musculus; assay: Metabolic stability in mouse; format: ADME, organism-based; settings: in vivo
Homo sapiens = organism: Homo sapiens; assay: Metabolic stability in human; format: ADME, organism-based; settings: in vivo
Mus musculus [3] = assay: Antidiabetic activity in po dosed ICR mouse assessed as blood glucose excursion after 20 to 120 mins by oral glucose tolerance test; format: functional, organism-based
Method in brief: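 ICR mice dosed orally with distilled water vehicle or compound at 1, 3 or 10 mg/kg (10 mL/kg). Tail-nick blood glucose read by glucometer 30 min after dosing, then oral glucose challenge 2 g/kg (10 mL/kg). Blood glucose measured from tail bleeds at 20, 40, 60 and 120 min after glucose.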

Mus musculus [4] = assay: Inhibition of DPP4 in po dosed mouse plasma; format: functional, organism-based

Stability (Mus musculus [2])	Stability (Homo sapiens)	Structure (SMILES)	inhibition (Mus musculus [1])	Activity (Mus musculus [3])	inhibition (Mus musculus [4])
Stable	Stable	N[C@@H](CC(=O)NC1(c2cccc(-c3cncs3)c2)CCS(=O)(=O)CC1)Cc1cc(F)c(F)cc1F	inactive	–	–
Stable	Stable	N[C@@H](CC(=O)NC1(c2nc(-c3ccccc3)cs2)CCS(=O)(=O)CC1)Cc1cc(F)c(F)cc1F	–	Dose-dependent effect	Dose-dependent effect
Stable	Stable	N[C@@H](CC(=O)NC1(c2cccc(-n3ccnc3)c2)CCS(=O)(=O)CC1)Cc1cc(F)c(F)cc1F	inactive	–	–
